# Kir21 inh: inhibitors of mouse Kir2.1 inward-rectifier potassium channel. 310,000 compounds, 0.85% hits. B-score at 10 µM. HEK293-Kir2.1, FluxOR thallium flux fluorescence; active compounds read low;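 active = fluorescence ratio B-score at or below minus 3 SD of library scores, with starting-brightness B-score within 2 SD, cut at about -4.2 in these data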;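 note: channel flux triggered by added potassium and thallium sulfate stimulus; B-score of peak minus minimum fluorescence over baseline after thallium stimulus; more negative B-score means stronger Kir2.1 block with less thallium influx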
# Target sequence (P35561 whole entry, looked up): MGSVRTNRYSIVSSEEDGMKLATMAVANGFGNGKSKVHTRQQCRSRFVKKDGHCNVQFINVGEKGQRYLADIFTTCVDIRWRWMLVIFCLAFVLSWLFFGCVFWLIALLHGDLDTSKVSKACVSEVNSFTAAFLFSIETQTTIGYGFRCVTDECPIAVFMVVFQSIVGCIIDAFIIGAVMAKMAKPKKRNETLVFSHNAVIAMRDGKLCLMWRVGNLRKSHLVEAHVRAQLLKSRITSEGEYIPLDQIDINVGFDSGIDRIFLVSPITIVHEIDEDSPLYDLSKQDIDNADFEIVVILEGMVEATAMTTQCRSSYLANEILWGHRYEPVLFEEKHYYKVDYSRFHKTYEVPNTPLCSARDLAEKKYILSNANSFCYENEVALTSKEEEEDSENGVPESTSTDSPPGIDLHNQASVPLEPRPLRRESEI
# MrgX1 ag: agonists of human MrgX1 receptor, primary screen, HEK293 cells, Fluo-4 calcium flux; Mas-related G-protein coupled receptor member X1 (Homo sapiens), Q96LB2; Fluo-4 calcium fluorescence, agonist mode; active compounds read high; B-score at 10 µM; 310,000 compounds, 0.44% hits; AID 588627, 2011;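 active = calcium response B-score plate-corrected fluorescence ratio at least 3 library SD, with starting fluorescence B-score inside 5 SD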
#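 System – MrgX1-expressing HEK293 cells · Incubation – cells plated overnight, dye loaded 0.5 h 37 °C, 0.5 h room temperature · Technique – kinetic Fluo-4 NW fluorescence of intracellular calcium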
# MrgX1 PAM: positive allosteric modulators of MrgX1, primary screen, HEK293 cells, Fluo-4 calcium flux; Mas-related G-protein coupled receptor member X1 (Homo sapiens), Q96LB2; FDSS; active compounds read high; B-score at 10 µM; 310,000 compounds, 0.63% hits; AID 588675, 2011;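 active = plate-corrected calcium response at least 3 library SD above typical, normal starting fluorescence, not activating the receptor alone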;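 note: compound read alongside a low EC10 to EC30 dose of BAM8-22 agonist; peak minus trough fluorescence over baseline measured at the second addition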
# MrgX1 antagonist: antagonists of human MrgX1 receptor, primary screen, HEK293 cells, Fluo-4 calcium flux | B-score at 10 µM | BAM8-22 antagonism; active compounds read low | Mas-related G-protein coupled receptor member X1 (Homo sapiens), Q96LB2 | 310,000 compounds, 1.3% hits;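 active = calcium-response B-score plate-corrected more than 3 library SD below zero, starting fluorescence within 5 deviations, no agonist response on first addition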;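 note: peak minus trough fluorescence over baseline after final BAM8-22 challenge near maximal dose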
# RGS4 pot: RGS4 potentiators or activators, primary screen, cell-based, HEK293 M3R inducible RGS4, calcium flux; carbachol calcium flux Fluo4; active compounds read low; B-score at 10 µM; 310,000 compounds, 0.92% hits; AID 463111, 2010;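 active = B-score of the integrated calcium signal more than 4 SD below the library mean, with starting fluorescence not abnormally high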;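 note: negative B-score means reduced calcium response which marks RGS4 activation or potentiation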
#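 Test system: HEK293 cells with stable M3R and inducible RGS4; also added: carbachol at ECmax as muscarinic agonist stimulus; schedule: dye loading 30 min 37 °C, buffer rest 30 min RT; technique: kinetic calcium fluorescence imaging with Fluo4-AM dye, 2 µM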
# RGS4 inh: RGS4 inhibitors, primary screen, cell-based, HEK293 M3R inducible RGS4, calcium flux; Fluo-4 calcium flux; active compounds read high; triggered by carbachol at its EC20; B-score at 10 µM; Regulator of G-protein signaling 4 (Homo sapiens), P49798; 310,000 compounds, 0.45% hits;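 active = B-score, a plate-corrected calcium signal, over three deviations above library mean, with baseline fluorescence within five deviations of library mean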;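 note: RGS4 expression induced by doxycycline in cells with stable M3 receptor; B-score is computed from the integrated fluorescence ratio over baseline after carbachol; higher B-score means a larger calcium signal and so more RGS4 inhibition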
# Numbers without * were called inactive; i = inactive; x = no result shown. An excerpt weighted towards active compounds, which were near 4.1% of everything screened.
SMILES,Kir21 inh,MrgX1 ag,MrgX1 PAM,MrgX1 antagonist,RGS4 pot,RGS4 inh
N/C(=N\OC(=O)c1ccc(Cl)c(Cl)c1)c1cccc(CSc2ccccn2)c1,1.4,i,i,i,-7.5*,i
Cc1cc(Nc2ccccc2)nc(NCc2ccccc2)n1,-11*,i,i,i,i,i
COc1ccc(N2C(=O)CSC2c2ccc3c(c2)OCO3)cc1 (centres undefined),-0.09,i,i,i,-7*,i
O=c1c2ccccc2nc(SCc2ccccc2Cl)n1Cc1ccccc1,-0.06,i,i,-6.8*,i,i
C#CCOCCOCCOCCNc1nc(N2CCN(C(=O)CCCCCCCCCCNC(=O)[C@H]([C@@H](C)CC)n3cc(CCCCCN)nn3)CC2)nc(N2CCN(C(=O)CCCCCCCCCCNC(=O)[C@@H]([C@H](C)CC)n3cc(CCCCCN)nn3)CC2)n1,x,106*,i,i,x,x
CSc1nsc(NC(=O)Cc2ccccc2)n1,-0.04,i,i,i,i,i
N#C/C(=C\c1ccc(-c2ccccc2C(=O)O)o1)c1nc2ccccc2[nH]1,-1.4,27*,i,i,i,i
COCCCNC(=O)C1CCN(C(=O)c2cc3sccc3n2Cc2ccc(F)cc2)CC1,-1.5,i,i,i,i,i
C=CCn1c(SCc2ccc(C#N)cc2)nnc1-c1cccc(Cl)c1,-11*,i,i,i,i,i
O=C(Nc1ccccc1N1CCOCC1)c1ccccc1NS(=O)(=O)c1ccc(F)c(F)c1,-1.1,i,i,i,i,i
N#CCCS(=O)(=O)c1nnnn1-c1ccccc1,x,42*,i,i,x,x
Cc1cccc(N/C(N)=N/c2nc(C(F)(F)F)cc(C(F)(F)F)n2)c1,1.5,i,i,i,i,i
COc1ccc(CCNS(=O)(=O)c2ccc3c(c2)NC(=O)CCS3)cc1OC,0.36,i,i,i,i,i
COC(=O)n1c(=S)oc2cc(Cl)ccc21,-0.62,i,i,i,i,i
Cc1cccc(N2CCN(C(=O)c3ccc4c(c3)NC(=O)C(CSCc3cccc(F)c3)N4)CC2)c1C (centres undefined),0.24,34*,i,i,i,i
CC1(C)COCN1S(=O)(=O)c1ccc(C(=O)Nc2nnc(-c3ccc(Cl)s3)o2)cc1,-0.99,80*,i,i,i,i
CCC(c1nnnn1CCc1ccccc1)N(Cc1ccco1)Cc1cc2cccc(C)c2[nH]c1=O (centres undefined),-1.7,i,i,i,i,i
CCC1=NN2C(=N)/C(=C\c3cccn3-c3ccc(Cl)cc3)C(=O)N=C2S1,0.76,i,8.1*,i,i,i
COCCn1c(SCC(=O)Nc2ccccc2OC)nc2ccccc21,-1.2,i,i,i,i,i
